Measurements taken from ChEMBL document CHEMBL3352430, “4-Aminopyridyl-based CYP51 inhibitors as anti-Trypanosoma cruzi drug leads with improved pharmacokinetic profile and in vivo potency” (J Med Chem, 2014).

Assays:
Liver microsome [1] = experiment: Half life in rat liver microsomes; format: ADME
Lung [2] = experiment: Drug uptake in mouse lung at 50 mg/kg, po in 20% Kolliphor measured at 8 hrs post dose; format: ADME, organism-based; design: dose 50 mg/kg, route oral; details: in vivo
Procedure, shortened: (§1)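 Female Swiss Webster mice, 8 weeks old, given a single 50 mg/kg oral gavage dose in 20% HPβCD or 20% Kolliphor. Tissues taken from three mice at 2 and 8 h post dose. Homogenized by probe sonication in PBS (1:4 w/v), protein precipitated with acetonitrile, and compound measured by LC-MS/MS in μM.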

Liver [3] = experiment: Drug uptake in mouse liver at 50 mg/kg, po in 20% HP-beta-CD measured at 8 hrs post dose; format: ADME, organism-based; design: dose 50 mg/kg, route oral; details: in vivo; procedure, shortened: as §1
Lung [4] = experiment: Drug uptake in mouse lung at 50 mg/kg, po in 20% HP-beta-CD measured at 8 hrs post dose; format: ADME, organism-based; design: dose 50 mg/kg, route oral; details: in vivo; procedure, shortened: as §1
C2C12 = experiment: Cytotoxicity against mouse C2C12 cells up to 10 uM; format: cell-based
Procedure, shortened: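 Mouse C2C12 myoblasts infected with T. cruzi CA-I/72, then exposed at 24 h postinfection to compound at 10 μM down to 5 pM in 5-fold steps for 72 h at 37 °C. Cells fixed in paraformaldehyde, stained with DAPI and scored by automated imaging. Triplicate wells; uninfected and infected untreated wells as controls.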

Liver [5] = experiment: Drug uptake in mouse liver at 50 mg/kg, po in 20% Kolliphor measured at 8 hrs post dose; format: ADME, organism-based; design: dose 50 mg/kg, route oral; details: in vivo; procedure, shortened: as §1
Heart [6] = experiment: Drug uptake in mouse heart at 50 mg/kg, po in 20% Kolliphor measured at 8 hrs post dose; format: ADME, organism-based; design: dose 50 mg/kg, route oral; details: in vivo; procedure, shortened: as §1
Intestine [7] = experiment: Drug uptake in mouse intestine at 50 mg/kg, po in 20% HP-beta-CD measured at 8 hrs post dose; format: ADME, organism-based; design: dose 50 mg/kg, route oral; details: in vivo; procedure, shortened: as §1
Heart [8] = experiment: Drug uptake in mouse heart at 50 mg/kg, po in 20% HP-beta-CD measured at 8 hrs post dose; format: ADME, organism-based; design: dose 50 mg/kg, route oral; details: in vivo; procedure, shortened: as §1
[9] = Drug uptake in mouse fat at 50 mg/kg, po in 20% HP-beta-CD measured at 8 hrs post dose; format: ADME, organism-based, Adipose tissue; design: dose 50 mg/kg, route oral; details: in vivo; procedure, shortened: as §1
Liver microsome [10] = experiment: Half life in human liver microsomes; format: ADME
[11] = Drug uptake in mouse skeletal muscle at 50 mg/kg, po in 20% HP-beta-CD measured at 8 hrs post dose; format: ADME, organism-based, Muscle tissue; design: dose 50 mg/kg, route oral; details: in vivo; procedure, shortened: as §1
Intestine [12] = experiment: Drug uptake in mouse intestine at 50 mg/kg, po in 20% Kolliphor measured at 8 hrs post dose; format: ADME, organism-based; design: dose 50 mg/kg, route oral; details: in vivo; procedure, shortened: as §1
[13] = Drug uptake in mouse fat at 50 mg/kg, po in 20% Kolliphor measured at 8 hrs post dose; format: ADME, organism-based, Adipose tissue; design: dose 50 mg/kg, route oral; details: in vivo; procedure, shortened: as §1
Liver [14] = experiment: Half life in mouse liver microsomes; format: ADME
[15] = Drug uptake in mouse skeletal muscle at 50 mg/kg, po in 20% Kolliphor measured at 8 hrs post dose; format: ADME, organism-based, Muscle tissue; design: dose 50 mg/kg, route oral; details: in vivo; procedure, shortened: as §1
Trypanosoma cruzi [16] = experiment: Antitrypanosomal activity against Trypanosoma cruzi Y luc infected in mouse assessed as inhibition of parasitemia at 40 mg/kg, ip bid in 60% DMSO administered for 4 consecutive days starting on day 3 of infection measured on day 7 post infection relative to vehicle-treated control
Trypanosoma cruzi [17] = experiment: Antitrypanosomal activity against Trypanosoma cruzi Y luc infected in mouse assessed as inhibition of parasitemia at 50 mg/kg, po bid in 20% Kolliphor administered for 4 consecutive days starting on day 3 of infection measured on day 7 post infection relative to vehicle-treated control; format: functional
Procedure, shortened: (§2)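 Female Swiss Webster mice, 8 weeks old, infected ip with 10^5 T. cruzi Y luc trypomastigotes. Only mice with detectable luminescence on day 3 were treated. Compound given by oral gavage bid for four days, as a suspension in 20% HPβCD or a solution in 20% Kolliphor, five mice per group. Vehicle group and benznidazole 50 mg/kg served as controls. On day 7, mice were injected ip with 150 mg/kg d-luciferin and imaged after 5 min under isoflurane. Percent inhibition calculated against untreated mice; two-tailed paired t test.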

Trypanosoma cruzi [18] = experiment: Antitrypanosomal activity against Trypanosoma cruzi Y luc infected in mouse assessed as inhibition of parasitemia at 25 mg/kg, po bid in 20% Kolliphor administered for 4 consecutive days starting on day 3 of infection measured on day 7 post infection relative to vehicle-treated control; format: functional; procedure, shortened: as §2
Cytochrome P450 3A4 = Cytochrome P450 3A4 (Homo sapiens, UniProt P08684); experiment: Inhibition of CYP3A4 in human liver microsomes at 1 uM; format: ADME
Sequence of Cytochrome P450 3A4 (P08684 whole entry): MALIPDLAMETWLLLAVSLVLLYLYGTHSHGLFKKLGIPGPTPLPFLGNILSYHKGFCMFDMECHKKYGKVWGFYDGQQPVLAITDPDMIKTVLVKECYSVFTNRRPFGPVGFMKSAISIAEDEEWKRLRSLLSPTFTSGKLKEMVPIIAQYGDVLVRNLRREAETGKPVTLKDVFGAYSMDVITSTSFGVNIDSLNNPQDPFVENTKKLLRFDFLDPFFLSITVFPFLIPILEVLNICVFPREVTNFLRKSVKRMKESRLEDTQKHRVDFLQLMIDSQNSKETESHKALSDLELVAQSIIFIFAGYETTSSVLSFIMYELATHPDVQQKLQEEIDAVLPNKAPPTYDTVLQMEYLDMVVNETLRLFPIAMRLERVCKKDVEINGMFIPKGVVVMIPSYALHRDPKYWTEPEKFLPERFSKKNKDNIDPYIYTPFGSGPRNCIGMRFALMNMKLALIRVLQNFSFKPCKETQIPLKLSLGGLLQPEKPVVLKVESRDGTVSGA

Trypanosoma cruzi [19] = experiment: Antitrypanosomal activity against Trypanosoma cruzi amastigotes infected in mouse C2C12 cells after 72 hrs by DAPI staining method; format: functional, organism-based; details: C2C12, 72 h
Cytochrome P450 2D6 = Cytochrome P450 2D6 (Homo sapiens, UniProt P10635); experiment: Inhibition of CYP2D6 in human liver microsomes at 1 uM; format: ADME
Sequence of Cytochrome P450 2D6 (P10635 whole entry): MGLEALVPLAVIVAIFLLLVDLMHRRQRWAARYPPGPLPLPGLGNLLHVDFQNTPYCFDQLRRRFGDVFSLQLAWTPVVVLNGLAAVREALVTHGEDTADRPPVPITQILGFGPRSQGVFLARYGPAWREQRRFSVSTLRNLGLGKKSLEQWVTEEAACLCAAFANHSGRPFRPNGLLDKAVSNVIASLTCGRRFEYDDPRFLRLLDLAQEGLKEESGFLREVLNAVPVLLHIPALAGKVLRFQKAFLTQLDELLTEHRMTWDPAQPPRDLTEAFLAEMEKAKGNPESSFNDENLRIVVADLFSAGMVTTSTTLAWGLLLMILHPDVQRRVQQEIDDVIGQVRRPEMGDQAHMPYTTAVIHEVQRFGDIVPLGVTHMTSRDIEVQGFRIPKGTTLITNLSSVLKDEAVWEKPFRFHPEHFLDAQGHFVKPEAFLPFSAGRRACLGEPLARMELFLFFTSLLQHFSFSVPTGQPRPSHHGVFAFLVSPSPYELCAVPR

Cytochrome P450 1A2 = molecular target: T1, Cytochrome P450 1A2 (Homo sapiens, UniProt P05177); experiment: Inhibition of CYP1A2 in human liver microsomes at 1 uM; format: ADME
T1 sequence (P05177 whole entry): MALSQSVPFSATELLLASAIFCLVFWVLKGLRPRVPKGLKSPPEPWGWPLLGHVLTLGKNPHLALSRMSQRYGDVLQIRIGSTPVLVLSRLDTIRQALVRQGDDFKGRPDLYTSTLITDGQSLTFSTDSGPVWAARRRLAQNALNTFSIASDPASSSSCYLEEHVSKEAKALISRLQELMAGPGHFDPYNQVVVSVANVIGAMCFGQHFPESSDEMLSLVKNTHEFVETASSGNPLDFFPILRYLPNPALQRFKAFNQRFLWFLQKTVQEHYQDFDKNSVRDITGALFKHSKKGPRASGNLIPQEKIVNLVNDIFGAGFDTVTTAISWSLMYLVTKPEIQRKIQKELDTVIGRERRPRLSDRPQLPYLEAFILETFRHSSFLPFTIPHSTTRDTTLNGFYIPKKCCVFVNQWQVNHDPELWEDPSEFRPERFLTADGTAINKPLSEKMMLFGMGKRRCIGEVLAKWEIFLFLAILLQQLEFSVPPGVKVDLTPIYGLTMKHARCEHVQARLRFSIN

[20] = molecular target: Sterol 14-alpha demethylase (Trypanosoma cruzi (strain CL Brener), UniProt Q7Z1V1); experiment: Binding affinity to Trypanosoma cruzi CYP51 by UV-vis titration method; details: read-out: Kd(app)
Sequence of Sterol 14-alpha demethylase (Q7Z1V1 whole entry): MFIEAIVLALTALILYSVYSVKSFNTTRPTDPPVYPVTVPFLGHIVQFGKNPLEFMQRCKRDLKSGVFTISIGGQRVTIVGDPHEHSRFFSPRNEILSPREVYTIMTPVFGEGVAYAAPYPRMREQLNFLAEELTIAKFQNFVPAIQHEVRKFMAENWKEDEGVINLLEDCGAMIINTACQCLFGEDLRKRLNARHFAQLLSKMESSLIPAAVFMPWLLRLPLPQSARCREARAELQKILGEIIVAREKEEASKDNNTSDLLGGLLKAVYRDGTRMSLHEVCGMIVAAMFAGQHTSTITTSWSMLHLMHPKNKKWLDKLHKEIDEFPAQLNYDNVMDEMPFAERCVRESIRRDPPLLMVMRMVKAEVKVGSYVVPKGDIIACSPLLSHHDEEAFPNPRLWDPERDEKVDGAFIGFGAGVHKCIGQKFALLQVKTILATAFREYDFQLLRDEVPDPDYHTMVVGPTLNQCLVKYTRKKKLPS

Cytochrome P450 2C9 = Cytochrome P450 2C9 (Homo sapiens, UniProt P11712); experiment: Inhibition of CYP2C9 in human liver microsomes at 1 uM; format: ADME
Sequence of Cytochrome P450 2C9 (P11712 whole entry): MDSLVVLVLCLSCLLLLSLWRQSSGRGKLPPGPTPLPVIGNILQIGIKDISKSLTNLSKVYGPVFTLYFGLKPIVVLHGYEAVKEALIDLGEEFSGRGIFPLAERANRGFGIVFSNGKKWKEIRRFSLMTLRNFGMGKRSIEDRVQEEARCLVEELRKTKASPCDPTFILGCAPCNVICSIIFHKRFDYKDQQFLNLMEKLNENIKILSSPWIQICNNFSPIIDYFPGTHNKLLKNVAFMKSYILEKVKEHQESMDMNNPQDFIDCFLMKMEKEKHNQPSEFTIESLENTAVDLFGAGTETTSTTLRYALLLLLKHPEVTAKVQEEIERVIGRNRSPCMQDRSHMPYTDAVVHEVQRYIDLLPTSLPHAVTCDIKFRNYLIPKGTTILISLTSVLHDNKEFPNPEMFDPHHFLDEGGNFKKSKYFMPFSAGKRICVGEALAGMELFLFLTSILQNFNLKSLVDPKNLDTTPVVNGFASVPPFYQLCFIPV

[21] = Half life in mouse at 50 mg/kg, po in 20% Kolliphor; format: ADME, organism-based; design: dose 50 mg/kg, route oral; details: in vivo
Procedure, shortened: (§3)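 Female Swiss Webster mice, 8 weeks old, given one oral gavage dose of 50 mg/kg as a 10 mg/mL preparation in the named vehicle (20% HPβCD suspension or 20% Kolliphor). Plasma sampled at about 0.25, 0.5, 1, 2, 4, 6, 8, 12 and 24 h, n = 3 per time point. Protein precipitated with 5 volumes acetonitrile, filtered, then LC-MS/MS. Values are averages of three mice.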

[22] = Tmax in mouse at 50 mg/kg, po in 20% Kolliphor; format: ADME, organism-based; design: dose 50 mg/kg, route oral; details: in vivo; procedure, shortened: as §3
[23] = Clearance in mouse at 50 mg/kg, po in 20% Kolliphor; format: ADME, organism-based; design: dose 50 mg/kg, route oral; details: in vivo; procedure, shortened: as §3
[24] = Cmax in mouse at 50 mg/kg, po in 20% Kolliphor; format: ADME, organism-based; design: dose 50 mg/kg, route oral; details: in vivo; procedure, shortened: as §3
[25] = AUClast in mouse at 50 mg/kg, po in 20% Kolliphor; format: ADME, organism-based; design: time 0 - last, dose 50 mg/kg, route oral; details: plasma; procedure, shortened: as §3

| SMILES | t1/2 (Liver microsome [1]) [min] | Drug uptake (Lung [2]) | Drug uptake (Liver [3]) | Drug uptake (Lung [4]) | Drug uptake (Liver [5]) | Drug uptake (Heart [6]) | Drug uptake (Intestine [7]) | Drug uptake (Heart [8]) | Drug uptake [9] | t1/2 (Liver microsome [10]) [min] | Drug uptake [11] | Drug uptake (Intestine [12]) | Drug uptake [13] | t1/2 (Liver [14]) [min] | Drug uptake [15] | Activity (C2C12) | inhibition in vivo at 40 mg/kg (Trypanosoma cruzi [16]) [%] | inhibition in vivo at 50 mg/kg (Trypanosoma cruzi [17]) [%] | inhibition in vivo at 25 mg/kg (Trypanosoma cruzi [18]) [%] | also measured |
| --- | --- | --- | --- | --- | --- | --- | --- | --- | --- | --- | --- | --- | --- | --- | --- | --- | --- | --- | --- | --- |
| CC(=O)N1CCN(c2ccc(C(=O)N[C@H](Cc3c[nH]c4ccccc34)C(=O)Nc3ccncc3)c(F)c2)CC1 | 18 | Active | Active | Active | Active | Active | Active | Active | Active | 64 | Active | Active | Active | 13 | Active | Non-toxic | 52 | – | – | – |
| O=C(N[C@H](Cc1c[nH]c2ccccc12)C(=O)Nc1ccncc1)c1ccc(N2CCN(c3cccc(Cl)c3)CC2)cc1F | 21 | Active | Active | Active | Active | Active | Active | Active | Active | – | Active | Active | Active | 33 | Active | Non-toxic | – | 97.6 | 73.6 | – |
| O=C(N[C@H](Cc1c[nH]c2ccccc12)C(=O)Nc1ccncc1)c1ccc(-c2ccc(OCc3ccc(F)cc3)c(F)c2)cc1F | 39 | Active | Active | Active | Active | Active | Active | Active | Active | 15 | Active | Active | Active | 67 | Active | Non-toxic | 96.9 | – | 75.6 | – |

More lines, main results first:

| t1/2 (Liver microsome [1]) [min] | Drug uptake (Lung [2]) | Drug uptake (Liver [3]) | Drug uptake (Lung [4]) | Drug uptake (Liver [5]) | Drug uptake (Heart [6]) | Drug uptake (Intestine [7]) | Drug uptake (Heart [8]) | Drug uptake [9] | t1/2 (Liver microsome [10]) [min] | Drug uptake [11] | Drug uptake (Intestine [12]) | Drug uptake [13] | t1/2 (Liver [14]) [min] | Drug uptake [15] | SMILES | Activity (C2C12) | inhibition in vivo at 40 mg/kg (Trypanosoma cruzi [16]) [%] | inhibition in vivo at 50 mg/kg (Trypanosoma cruzi [17]) [%] | inhibition in vivo at 25 mg/kg (Trypanosoma cruzi [18]) [%] | also measured |
| --- | --- | --- | --- | --- | --- | --- | --- | --- | --- | --- | --- | --- | --- | --- | --- | --- | --- | --- | --- | --- |
| 20 | Active | Active | Active | Active | Active | Active | Active | Active | – | Active | Active | Active | – | Active | O=C(N[C@H](Cc1c[nH]c2ccccc12)C(=O)Nc1ccncc1)c1ccc(-c2cccc(F)c2)cc1F | Non-toxic | 51.6 | 71.3 | 47.4 | – |
| 31 | Active | Active | Active | Active | Active | Active | Active | Active | 33 | Active | Active | Active | 51 | Active | O=C(N[C@H](Cc1c[nH]c2ccccc12)C(=O)Nc1ccncc1)c1ccc(-c2cccc(C(F)(F)F)c2)cc1F | Non-toxic | 98.5 | 99.2 | 74.7 | inhibition (INH) (Cytochrome P450 3A4): 7%; EC50 (Trypanosoma cruzi [19]): 39 nM; inhibition (INH) (Cytochrome P450 2D6): 14%; inhibition (INH) (Cytochrome P450 1A2): -16%; Kd [20]: 80 nM; inhibition (INH) (Cytochrome P450 2C9): 92% |
| – | Active | Active | Active | Active | Active | Active | Active | Active | – | Active | Active | Active | – | Active | O=C(N[C@H](Cc1c[nH]c2ccccc12)C(=O)Nc1ccncc1)c1ccc(-c2ccc(F)c(F)c2)cc1F | Non-toxic | 83.6 | 78.5 | 41.5 | half-life [21]: 197 min; Tmax [22]: 120 min; CL/F [23]: 53.8 mL/min/kg; Cmax [24]: 3.71 µM; AUC(0-t) [25]: 32.5 µM·h |
| – | Active | Active | Active | Active | Active | Active | Active | Active | – | Active | Active | Active | – | Active | O=C(N[C@H](Cc1c[nH]c2ccccc12)C(=O)Nc1ccncc1)c1ccc(-c2cc(F)ccc2F)cc1F | Non-toxic | 35.4 | – | 72.2 | – |
